S100A4 MyoIIA – inhibitors of S100A4-myosin IIA peptide binding, primary screen, biochemical, fluorescence polarization, TAMRA-MyoIIA peptide | Protein S100-A4 (Homo sapiens), P26447 | inhibition, % at 10.7 µM | actives 0.14% (n = 360,000);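 active means mean inhibition of at least 70% across replicates, with every replicate also reaching that level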
Target sequence (P26447 whole entry, looked up): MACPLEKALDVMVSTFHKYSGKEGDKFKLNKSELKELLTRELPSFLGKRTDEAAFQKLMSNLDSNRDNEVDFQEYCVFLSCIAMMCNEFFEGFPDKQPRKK
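Compound dosing: one dose per compound; test system: human S100A4 monomer with TAMRA-labelled myosin IIA peptide; probe or stimulus: TAMRA-labelled myosin IIA heavy-chain peptide probe, 5 nM; medium: HEPES buffer with Ca2+, pH 7.2; schedule: 5 min incubation before reading; benchmarks: neutral control DMSO, positive control TFP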
ERp5 inh – inhibitors of ERp5-driven insulin aggregation, primary screen, biochemical, turbidity, absorbance 650 nm, single point | Protein disulfide-isomerase A6 (Homo sapiens), Q15084 | 90 min | inhibition, % at 9.99 µM | actives 0.05% (n = 350,000);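 active means mean replicate inhibition above about 25%, with every replicate also reaching it, limit read from the data, passing the limit was not always enough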
FN deposit inh – inhibitors of fibronectin matrix deposition, primary screen, AH1F cells, Alexa488-fibronectin fluorescence, plate reader. AH1F fibroblasts, overnight. inhibition, % at 12.6 µM. actives 0.086% (n = 350,000). AID 743247, 2014;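 active means mean inhibition across replicates of 30% or more, regardless of how many single replicates reach that level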;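 further: positive control wells lacked labelled fibronectin entirely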
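Material: AH1F fibroblast monolayer depositing Alexa488-labelled fibronectin into matrix | Input: 10000 AH1F cells/well | Medium: DMEM plus 2% serum, read in PBS | Reagent: Alexa488-fibronectin, 24 nM final in well | Compound dosing: One dose per compound, pinned | Schedule: 1 h adhesion, overnight exposure | Measured by: Fluorescence at 485 nm excitation, 525 nm emission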
PDI inh – inhibitors of human PDI, primary screen, biochemical, turbidity, single point, plate reader; PDI insulin aggregation turbidity, A650, 90 min; inhibition, % at 10 µM; actives 0.052% (n = 350,000);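 active means mean inhibition across replicates of 30% or more, whatever share of single replicates reach that level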
Target sequence (P07237 whole entry, looked up): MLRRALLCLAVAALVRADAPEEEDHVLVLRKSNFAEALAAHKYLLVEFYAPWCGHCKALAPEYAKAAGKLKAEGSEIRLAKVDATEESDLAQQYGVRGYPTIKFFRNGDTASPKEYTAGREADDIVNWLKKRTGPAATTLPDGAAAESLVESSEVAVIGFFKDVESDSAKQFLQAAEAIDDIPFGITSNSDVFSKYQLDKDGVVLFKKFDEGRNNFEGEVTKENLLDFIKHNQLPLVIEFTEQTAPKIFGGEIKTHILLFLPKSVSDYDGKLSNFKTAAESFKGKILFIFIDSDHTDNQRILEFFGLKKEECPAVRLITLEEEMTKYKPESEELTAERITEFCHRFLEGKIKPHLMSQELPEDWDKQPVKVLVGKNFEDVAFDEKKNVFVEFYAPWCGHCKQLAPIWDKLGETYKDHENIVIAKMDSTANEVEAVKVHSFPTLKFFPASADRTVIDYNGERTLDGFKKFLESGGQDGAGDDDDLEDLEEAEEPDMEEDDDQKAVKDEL
PglD inh – C. jejuni PglD acetyltransferase inhibitors, primary screen, biochemical, DTNB colorimetric, single point; purified PglD enzyme, DTNB colorimetric CoA detection; AID 602405, 2012; actives 0.098% (n = 360,000); UDP-N-acetylbacillosamine N-acetyltransferase PglD (Campylobacter jejuni); inhibition, % at 12.5 µM; in the data active means inhibition above about 16%, passing the limit was not always enough
RAD54 inh – inhibitors of human RAD54 branch migration, primary screen, biochemical, fluorescence, single point | RAD54 Holliday junction branch migration, FAM/BHQ fluorescence | DNA repair and recombination protein RAD54-like (Homo sapiens), Q92698 | actives 0.14% (n = 360,000) | inhibition, % at 10.4 µM;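 active means mean normalized replicate activity at least 40 and at least half of replicates scoring 40 or more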;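 further: 0% = median of neutral control wells and 100% = median of positive control wells; inhibitors cause a drop in the FAM fluorescence signal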
PglD inh SP – PglD acetyltransferase inhibitors, confirmation, biochemical, DTNB absorbance, single point, cherry-picked samples; AID 743156, 2013; 320 tested, under 10 active; shares compounds with PglD inh; Purified C. jejuni PglD, DTNB absorbance 412 nm; inhibition, % at 20 µM;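 active means mean inhibition across replicates of at least 20% with every single replicate also at 20% or more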;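 further: initial rate of CoA release by acetyl transfer from AcCoA to the UDP-4-amino sugar; 0% = median of neutral control wells and 100% = median of positive control wells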
Numbers without * were called inactive; nt = not tested or not shown. Hits are enriched below; roughly 0.44% of the tested compounds scored in any of these assays.

SMILES	S100A4 MyoIIA	ERp5 inh	FN deposit inh	PDI inh	PglD inh	RAD54 inh	PglD inh SP
O=C(NCc1cccnc1)c1ccc(-c2ccc(Cl)cc2)o1	2.3	2.4	nt	-0.8	nt	nt	nt
COCC(=O)Nc1ccc2c(c1)[C@H]1C[C@@H](CC(=O)NC3CCCCC3)O[C@H](CO)[C@H]1O2	4.7	-6.9	4.5	nt	1.6	0.8	nt
O=C(NCCCN1CCN(c2cccc(Cl)c2)CC1)c1ccc(N2CCCC2=O)cc1	nt	nt	nt	-7.0	35.5*	-14.5	6.0
CC(O)(c1cccnc1)c1nc(-c2ccc3ccccc3c2)cs1 (stereo unspecified)	9.0	3.1	8.8	-1.7	22.2*	-6.1	-0.9
O=C(COC(=O)CCc1nc2ccccc2n1-c1ccccc1)Nc1cccc(Cl)c1	nt	nt	nt	-1.6	28.5*	3.2	-1.9
C[C@@H]1CN([C@@H](C)CO)C(=O)c2cccc(NC(=O)c3cnccn3)c2O[C@H]1CN(C)C(=O)Nc1ccc(F)cc1	0.2	0.3	nt	nt	3.6	-0.1	nt
C[C@H](CO)N1C[C@H](C)[C@H](CN(C)Cc2ccncc2)Oc2ncc(C#CC3CCCCC3)cc2C1=O	11.6	0.9	nt	nt	1.5	1.4	nt
OCCSc1nc(-c2ccccc2)nc2ccc(F)cc12	-10.4	-2.5	-7.4	-1.8	nt	nt	nt
c1ccc(COc2ncnc3c2ncn3CCCNCc2cccs2)cc1	-5.4	-2.1	4.6	0.7	28.3*	-1.8	1.4
COc1ccc(N2C(=O)CC(Cc3ccccc3)C2=O)cc1 (stereo unspecified)	nt	nt	4.0	3.5	0.1	0.7	nt
COc1ccc(NC(=O)N2CCCc3cc(C)ccc32)c(OC)c1	-6.2	-26.7	-1.0	-3.6	30.4*	-2.1	-7.6
COCc1nc2ccccc2n1CCOc1ccccc1OC	nt	nt	1.4	5.4	24.3*	-12.9	-0.6
COc1cc(CC(=O)NCc2ccco2)cc(OC)c1OC	nt	nt	-6.3	0.8	21.9*	-18.1	-1.2
COc1ccc(-n2ccnc2)cc1	-2.8	5.0	-4.0	10.8	36.8*	-0.9	9.2
C[C@@H]1CN([C@@H](C)CO)C(=O)c2c(c3ccccc3n2C)-c2ccccc2CO[C@@H]1CN(C)C(=O)c1cc(Cl)cc(Cl)c1	8.9	-2.3	-6.3	nt	nt	nt	nt
O=C(Cc1ccccn1)NCC[C@H]1CC[C@H](NS(=O)(=O)c2ccc(F)cc2)[C@H](CO)O1	-4.6	0.8	nt	nt	-2.7	-1.7	nt
O=C(CSc1ncnc2c1nnn2Cc1ccc(F)cc1)NC1CCCCC1	1.8	5.2	-6.4	3.6	nt	nt	nt
Cc1c(C(=O)O)oc2c3c(ccc12)OCCO3	nt	nt	nt	-3.4	24.3*	-18.0	-1.6
COc1ccc([N+](=O)[O-])cc1NC(=O)CCN1CCOCC1	-13.1	-1.6	8.2	3.0	20.8*	-2.3	-3.7
COc1ccc(CONS(=O)(=O)c2ccc(NC(C)=O)cc2)cc1Cl	-10.3	4.7	nt	-4.6	21.8*	-6.3	3.3
CC(C)(C)C(=O)C1=C(O)C(=O)N(Cc2ccccc2)C1c1ccccc1F (stereo unspecified)	5.3	0.9	-3.1	-5.4	73.4*	-0.6	-10.5
CC(C)CC#Cc1ccc2c(c1)O[C@@H](CN(C)C(=O)Nc1ccccc1)[C@H](C)CN([C@@H](C)CO)S2(=O)=O	-4.5	-3.3	0.9	nt	-2.0	-4.8	nt
Cc1ccc(C(=O)COC(=O)CCCC(=O)Nc2cc(C(F)(F)F)ccc2Cl)cc1C	nt	nt	1.3	-3.1	24.3*	-8.3	3.4
COCCCn1c(=O)c2sccc2n2c(CCCC(=O)N3CCN(c4ccccn4)CC3)nnc12	-5.1	-3.3	-4.1	-4.5	6.7	-5.9	nt
CN(C)CC(=O)N1[C@@H](CO)[C@@H](c2ccccc2)C12CN(C(=O)c1ccccc1)C2	41.1	-0.3	nt	nt	nt	nt	nt
SMILES	S100A4 MyoIIA	ERp5 inh	FN deposit inh	PDI inh	PglD inh	RAD54 inh	PglD inh SP
CC(C)NC(=O)Nc1ccc2c(c1)C(=O)N(C)C[C@@H](C)[C@@H](CN(C)C)O2	nt	nt	-8.3	nt	nt	nt	nt
CN(C)C(=O)CSc1nnc(-c2cc(-c3cccs3)nc3ccccc23)o1	nt	nt	nt	20.3	53.7*	6.5	-8.2
CCOc1ccccc1NC(=S)N1CCC(c2nc3ccccc3o2)CC1	-5.9	3.7	-3.6	-9.9	21.3*	11.5	-1.4
COc1ccc(CN(C)C[C@H]2Oc3ccc(NC(=O)Cc4cn(C)c5ccccc45)cc3CC(=O)N([C@H](C)CO)C[C@@H]2C)cc1	5.9	-1.9	nt	nt	nt	nt	nt
CC(C)N1CCc2c(sc(NC(=O)c3ccc([N+](=O)[O-])o3)c2C(N)=O)C1	8.1	10.9	18.5	1.6	-3.1	19.1	nt
Cc1cccc(C(=O)NCCNC(=O)c2ccco2)c1	4.1	-0.8	-2.2	-0.7	20.2*	-12.4	9.6
C=C(C)Cn1c2ccc(NC(=O)NCc3ccccc3)cc2c(=O)n1C	-7.4	4.8	1.6	7.6	20.4*	-1.3	-6.7
CCN1[C@@H]2c3ccc(-c4cccc(F)c4)c(=O)n3C[C@@H]2[C@@H](CO)[C@@H]1C(=O)N(C)C	-10.7	-1.2	nt	nt	0.3	5.4	nt
CCn1c2ccccc2c2cnc(N=CN(C)C)c(C#N)c21	nt	nt	nt	5.4	3.5	11.5	nt
COC(=O)C1CSC(C(=O)OC)N1C(=O)CN1CCN(c2ccc(OC)cc2)CC1 (stereo unspecified)	-4.7	6.0	-3.1	11.6	59.1*	7.3	2.8
CO[C@H]1CN(C)C(=O)c2ccc(NC(C)=O)cc2OC[C@@H](C)N(Cc2cncnc2)C[C@@H]1C	-1.0	-6.0	-9.1	nt	0.8	-2.3	nt
O=S(=O)(c1ccccc1)N1CC2(C1)[C@H](c1ccccc1)[C@H](CO)N2CC1CC1	8.0	-0.1	2.7	nt	nt	nt	nt
CC(=O)c1ccc(S(=O)(=O)N2Cc3ccccc3CC2C(=O)O)cc1 (stereo unspecified)	0.2	8.7	-6.7	-4.1	24.6*	-7.0	0.4
CCCCOc1ccc(CC(=O)NCC(=O)O)cc1	nt	nt	1.8	0.3	23.3*	-5.9	-2.7
C[C@H](CO)N1C[C@H](C)[C@H](CN(C)C(=O)Cc2cccnc2)Oc2ncc(C#CC3(O)CCCC3)cc2C1=O	2.2	-0.8	-1.9	nt	0.7	-2.8	nt
Cc1c(C(=O)NC(C)C)sc2ncn(CC(=O)N3CCC(C)CC3)c(=O)c12	1.1	1.9	nt	10.5	24.5*	3.6	-0.4
CO[C@H]1CN(C)C(=O)c2ccc(NS(C)(=O)=O)cc2OC[C@H](C)N(Cc2ccccc2)C[C@@H]1C	-0.3	5.4	nt	nt	nt	nt	nt
CCC(=O)N[C@@H]1CC[C@H](CC(=O)NCC2CC2)O[C@@H]1CO	nt	nt	8.2	nt	nt	nt	nt
